Most compounds without a hit are left out; they make up all but 1.6% or so of the library.
TCR-CD3 inh – blocks the human TCR-CD3 interaction. TAMRA-labeled TCR probe fluorescence, biochemical. inhibition, % at 9.4 µM. actives 0.37% (n = 360,000);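 note: recombinant mutant TCR 2C K166C tagged with TAMRA read by polarization; 0% = receptor in buffer alone and 100% = receptor with positive control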
MLLE-PAM2 inh – inhibitors of microRNA-mediated deadenylation, human PABP1 MLLE binding. actives 0.36% (n = 360,000). GST-MLLE / FITC-PAM2 fluorescence polarization. P11940. inhibition, % at 20 µM; in the data active = inhibition above about 35%, passing the limit was not always enough;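 note: plate controls were DMSO wells with GST-MLLE for no effect and wells lacking GST-MLLE protein for full effect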
Target sequence (P11940 whole entry, looked up): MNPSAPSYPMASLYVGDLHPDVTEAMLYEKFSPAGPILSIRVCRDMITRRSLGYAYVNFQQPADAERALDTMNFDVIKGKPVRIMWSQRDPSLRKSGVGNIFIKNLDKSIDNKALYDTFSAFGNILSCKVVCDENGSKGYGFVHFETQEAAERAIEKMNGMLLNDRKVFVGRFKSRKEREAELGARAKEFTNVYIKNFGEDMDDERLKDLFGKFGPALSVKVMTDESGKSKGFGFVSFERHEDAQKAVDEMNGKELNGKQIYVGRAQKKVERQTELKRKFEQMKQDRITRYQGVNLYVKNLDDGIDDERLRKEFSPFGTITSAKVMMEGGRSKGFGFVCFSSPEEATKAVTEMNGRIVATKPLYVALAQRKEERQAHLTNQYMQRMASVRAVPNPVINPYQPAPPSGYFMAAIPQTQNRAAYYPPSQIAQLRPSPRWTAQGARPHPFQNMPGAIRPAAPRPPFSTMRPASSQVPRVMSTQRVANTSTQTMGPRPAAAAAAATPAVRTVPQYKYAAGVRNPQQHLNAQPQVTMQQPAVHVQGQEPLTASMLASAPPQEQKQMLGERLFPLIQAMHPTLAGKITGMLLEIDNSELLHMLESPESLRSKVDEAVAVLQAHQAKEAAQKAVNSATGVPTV
PABP FP inh – PABP-poly(A) binding inhibition. actives 1% (n = 290,000). P11940. PABP-poly(A) RNA binding, fluorescence polarization. AID 2014. calls only at 35 µM; call rule not given here;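 note: calls also rest on retests at 20 µM and on dose response follow-up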
RBBP9 inh – human RBBP9 hydrolase inhibition | O75884 | recombinant RBBP9, FP-Rh probe fluorescence polarization | inhibition, % at 7.94 µM | actives 0.2% (n = 220,000) | AID 1515;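 active = inhibition above the campaign mean of all tested compounds plus 3 SD, cut at about 14% in these data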;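 note: plate controls were DMSO wells with RBBP9 for no effect and wells lacking RBBP9 protein for full effect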
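Test system: recombinant human RBBP9; Timing: 30 min then 45 min, 25 °C; Detection: fluorescence polarization; Control set: RBBP9 with DMSO as uninhibited control, no-protein wells as full inhibition; Compound dosing: one concentration, 7.94 µM nominal, 0.794% DMSO; Probe or stimulus: FP-Rh activity-based probe, 375 nM before mixing.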
eIF4H FP inh – inhibitors of RNA binding by human eIF4H; Q15056; eIF4H fluorescence polarization binding assay; inhibition, % at 35 µM; actives 0.94% (n = 290,000); AID 2012; call rule not given here;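 note: calls also rest on retests at 20 µM and on dose response follow-up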
BSA probe FL – BSA probe counter-screen for TCR-CD3 inhibitors | actives 10% (n = 1,200) | TAMRA-labeled BSA probe fluorescence counterscreen | inhibition, % at 9.4 µM | AID 652035 | shares compounds with TCR-CD3 inh; in the data active = inhibition above about 23%;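 note: 0% = buffer low control and 100% = reference high control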
TCR-CD3 inh conf – confirmation of human TCR-CD3 interaction inhibitors; shares compounds with TCR-CD3 inh; inhibition, % at 9.4 µM; actives 48% (n = 1,200); TAMRA-labeled TCR probe fluorescence binding assay
* hit, by the source's call; i = inactive; ? = inconclusive; · = no result given; + = active, no number. Cut-off read from the data, not from the text of the source, unless noted: active = inhibition above about 19%; inactive = the rest.

SMILES | TCR-CD3 inh | MLLE-PAM2 inh | PABP FP inh | RBBP9 inh | eIF4H FP inh | BSA probe FL | TCR-CD3 inh conf
COc1ccc(C(=O)NNC(=S)NC(=O)c2ccc(Br)o2)cc1OC | 20* | 10 | i | -3 | 7 | -5 | 25*
C[C@H](CO)N1C[C@H](C)[C@@H](CN(C)C(=O)Nc2ccc(-c3cccs3)cc2)OCc2cn(nn2)CCCC1=O | 2 | · | · | · | · | · | ·
Cc1nnc(NC(=O)CSc2nnc(CC(=O)Nc3ccccc3F)n2C)s1 | 66* | -5 | i | · | -6 | 2 | 3
Oc1ccc(-c2csc(-c3cccnc3)n2)cc1O | 22* | 1 | i | 6 | -4 | -8 | 16
O=C(N/N=C\c1c(O)ccc2ccccc12)c1ccc(O)cc1 | 28* | -20 | i | · | 7 | -12 | 21*
CCOc1ccc(NC(=O)CN2C(=O)c3cccc4cccc2c34)cc1 | -1 | · | · | · | · | · | ·
COc1cccc(NC(=O)CN(C)C(=O)/C=C/c2cn(-c3ccccc3)nc2-c2ccc(C)cc2)c1 | 36* | -3 | · | · | · | 32* | 63*
COc1cc(OC)cc(C(=O)N/N=C/c2ccc(OC)c(COc3ccc4ccccc4c3)c2)c1 | 40* | -13 | i | -38 | -9 | 9 | 35*
COc1ccc(S(=O)(=O)NCc2ccc3c(c2)cc(C)n3C)cc1 | 35* | 49* | + | -2 | 64* | 25* | 28*
COc1ccc(-c2cc(C(=O)N3CCN(c4ncccn4)CC3)c3ccccc3n2)c(OC)c1 | 3 | 22 | i | -5 | -11 | · | ·
O=C(NNC(=O)c1ccc2ccccc2c1O)c1cccs1 | 40* | -7 | i | · | 7 | -2 | 33*
O=C(CSc1nc2ccccc2c(=O)n1-c1ccc(F)c(Cl)c1)Nc1cccc(S(=O)(=O)N2CCOCC2)c1 | 22* | -36 | i | -20 | -13 | 7 | 19*
CC1CCC/C(=C\Nc2ccc(O)cc2)C1=O (stereo not given) | 24* | -23 | i | 14* | 20 | 2 | 3
C[C@H](NC(=O)c1nc[nH]c1C(=O)N[C@@H](CCCCNC(=O)OC(C)(C)C)C(=O)OC(C)(C)C)C(=O)OCc1ccccc1 | 27* | 1 | i | · | 9 | 1 | 3
O=C(NS(=O)(=O)c1ccccc1[N+](=O)[O-])[C@H]1O[C@@H](n2ccc(=O)[nH]c2=O)[C@H](O)[C@@H]1O | 4 | · | · | · | · | · | ·
COC1(OC)C(/C=C/c2ccc(Cl)cc2)C(C#N)(C#N)C1(OC)OC (stereo not given) | 21* | 9 | i | 2 | -5 | -4 | 3
CCN(CC)c1ccc(C(=C2C=CC(=[N+](CC)CC)C=C2)c2ccc(N(CC)CC)cc2)cc1 | 39* | 0 | · | · | · | 40* | 40*
O=C1SC(SCc2ccccc2)=N/C1=C\c1ccco1 | 9 | 14 | i | 0 | 85 | · | ·
COc1ccccc1C(=O)NNC(=O)c1cc2ccccc2cc1O | 12 | 2 | · | · | · | · | ·
O=C(NCc1ccccc1)[C@@H]1CCCN1C(=O)[C@H]1CCCN1C(=O)c1cccc(F)c1 | -1 | · | · | · | · | · | ·
COc1ccc(/C=N/NC(=O)c2ccc(C)cc2)cc1CN1CCN(c2ccc(F)cc2)CC1 | · | -5 | i | -1 | 6 | · | ·
O=C(CCCn1c(SCC(=O)c2ccc(O)c(O)c2)nc2ccccc2c1=O)NCC1CCCO1 (stereo not given) | 21* | 9 | i | -14 | 1 | -16 | 40*
O=C(CCCN1C(=O)/C(=C/c2cccs2)SC1=S)NNC(=O)c1ccncc1 | 8 | -33 | i | -6 | 10 | · | ·
Cc1ccc(C(=O)Nc2cccc([N+](=O)[O-])c2)cc1S(=O)(=O)Nc1ccc(NC(=O)c2ccccc2)cc1 | 30* | -2 | i | -56 | -4 | 10 | 23*
O=C(N/N=C/c1cccc(OCc2ccccc2)c1)c1cccs1 | -2 | 13 | i | -25 | -11 | · | ·
SMILES | TCR-CD3 inh | MLLE-PAM2 inh | PABP FP inh | RBBP9 inh | eIF4H FP inh | BSA probe FL | TCR-CD3 inh conf
CC(C)CNc1ccc2c(c1)OC[C@H](C)NS2(=O)=O | 5 | · | · | · | · | · | ·
CCn1c(SCc2c(Cl)cccc2Cl)nc2nc3c(cc2c1=O)CCCC3 | -12 | -48 | · | · | · | · | ·
C#CCOCCOCCOCCNc1nc(N2CCOCC2)nc(N2CCN(C(=O)[C@H](CCCCN)n3cc([C@@H](N)CO)nn3)CC2)n1 | 1 | -3 | i | -12 | 27 | · | ·
CNC(=O)C1CC(=O)N(CCc2ccccc2)C(=Nc2ccc(OC)cc2)S1 (stereo not given) | -10 | -25 | ? | -4 | 7 | · | ·
Cc1ccc2nc(-c3ccccc3)cn2c1 | 5 | -10 | i | -5 | 1 | · | ·
Nc1ccc2nc3c(=O)n(C4CCCCC4)c(=O)[nH]c3nc2c1 | 24* | i | ? | 9 | ? | 28* | 27*
COc1cccc(/C=C2\SC(=S)N(CCC(=O)NNC(=O)c3ccccc3OC)C2=O)c1 | 41* | 28 | i | · | 2 | 1 | 22*
COc1ccc(NC(=O)N(C)C[C@@H]2OCc3cn(nn3)CCCC(=O)N([C@H](C)CO)C[C@H]2C)cc1 | 32* | 4 | · | · | · | 2 | 1
COC(=O)[C@]12C[C@H](CC(=O)NCC34CC5CC(CC(C5)C3)C4)C(=O)N(CCC3=CCCCC3)C1=C[C@H](C(C)(C)C)O[C@@H]2C | -5 | · | · | · | · | · | ·
CN1CCN(c2nc3ccccc3nc2C(C#N)S(=O)(=O)c2ccccc2)CC1 (stereo not given) | -4 | · | ? | -3 | ? | · | ·
CC1=NN(C(=O)CSCc2ccccc2)C(O)(c2ccc(Cl)cc2)C1 (stereo not given) | 20* | 0 | i | -1 | -8 | -6 | 7
COc1ccc2[nH]c(=O)c(CN(Cc3nnnn3Cc3ccco3)C3CCCCC3)cc2c1 | 1 | 9 | i | -14 | 9 | · | ·
O=C(COC(=O)c1cc(-c2cccs2)nn1-c1ccccc1)Nc1cccc([N+](=O)[O-])c1 | 26* | -13 | i | -4 | -3 | 3 | 1
O=C(NNC(=O)c1ccc2ccccc2c1O)c1ccccc1Cl | 29* | 16 | i | 3 | 8 | -5 | 35*
O=C(NNC(=O)c1ccccc1O)c1ccc(S(=O)(=O)Nc2ccccc2)cc1 | 29* | 1 | · | · | · | -19 | 9
O=[N+]([O-])c1cc(Br)c(O)c(/C=N/Nc2nnnn2-c2cccc3ccccc23)c1 | 20* | -16 | i | -2 | 49 | -15 | 41*
CCn1c(CSc2nc3ccccc3s2)nnc1SCC(=O)c1ccc(O)c(O)c1 | 23* | -57 | + | -2 | 52* | -18 | 29*
COc1ncnc2c1NC1=C(S2)C(=NCCC(=O)O)CC(C)(C)C1 | 29* | 94 | i | -10 | 17 | 53* | 41*
COc1ccc(C2CC(=O)C(c3cccc(OC)c3)=CN2Cc2ccccc2)cc1 (stereo not given) | 4 | · | · | · | · | · | ·
NS(=O)(=O)c1cc(C(=O)NC2CCSc3ccccc32)ccc1Cl (stereo not given) | 40* | 11 | + | · | 106* | 0 | 36*

Screens from PubChem BioAssay.
